This is a sample that favours compounds with a hit; in the whole collection about 2.3% have one here.
ABCB1 inh – blocks JC-1 efflux by human ABCB1 transporter; CCRF-Adr cells, flow cytometry; inhibition, % at 6.6 µM; 190,000 compounds, 0.067% hits; AID 1326; in the data active means inhibition above about 40%;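 further: 0% = vehicle and 100% = reference inhibitor; higher value means more JC-1 retained so stronger ABCB1 efflux block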
RAM network inh – blocks the yeast RAM network; S. cerevisiae dse1pr::URA3 reporter, 5-FOA growth OD615, 2 d; analog-sensitive cbk1-as2 kinase mutant strain; inhibition, % at 50 µM; 190,000 compounds, 1.8% hits;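 active means inhibition above a set limit, 3 SD over mean compound inhibition, cut at about 8.4% in these data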;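 further: 0% = DMSO-only wells with no growth and 100% = 10 µM 1-NA-PP1 full growth; inhibition rescues growth on 5-FOA so higher OD means more RAM inhibition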
ABCG2 block – inhibitors of human ABCG2 transporter, ABCB1 counter-screen. Q9UNQ0. inhibition, % at 6.6 µM. 190,000 compounds, 0.1% hits. IgMXP3 cells, JC-1 efflux, flow cytometry. AID 1325;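 active means inhibition above 80%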;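 further: 0% = DMSO and 100% = nicardipine control wells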
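Times: 10 min at 25 °C | Test system: Two drug-resistant human cell lines, ABCG2 and ABCB1 | Quantity: 3 million cells/mL final, two lines in 1:1 ratio | Signal: Flow cytometry, 530 nm JC-1 signal | Dosing: Compound at 6.6 µM | Controls: Nicardipine and DMSO wells | Reagent: JC-1 as fluorescent efflux pump substrate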
Arbovirus inh – antivirals against arbovirus infection | inhibition, % at 10 µM | 200,000 compounds, 0.37% hits | AID 1251 | arbovirus infection cell-based antiviral screen; in the data active means inhibition above about 30%
RAM 5-FOA – RAM network inhibitors in efflux-deficient yeast; S. cerevisiae efflux-deficient reporter strain, 5-FOA growth OD615, 2 days; 1,200 tested, under 10 active; shares compounds with RAM network inh; max inhibition, %; call rule not given here;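 further: plate controls were vehicle for no effect and reference inhibitor for full effect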
* = called active by the depositor; / = not tested or not shown.

SMILES | ABCB1 inh | RAM network inh | ABCG2 block | Arbovirus inh | RAM 5-FOA
CSc1nc(C)c(CCOC(=O)c2ccccc2)c(=O)[nH]1 | 0.3 | 4.4 | 1.6 | 6.0 | /
C=CCNc1oc(Cc2cccc3ccccc23)nc1C#N | 0.3 | 5.6 | 3.0 | 1.6 | /
O=C(Nc1ccc(F)c([N+](=O)[O-])c1)c1ccc2c(c1)OCCO2 | -0.2 | 2.3 | 11.7 | 7.8 | /
CCCC(=O)OCCNc1cc(SCc2ccco2)c2nonc2c1[N+](=O)[O-] | -0.4 | 13.8* | -4.5 | -44.4 | 3.3
N#Cc1nc(Cc2cccc3ccccc23)oc1NCc1ccc(F)cc1 | 1.2 | 14.9* | 6.0 | 3.6 | 3.5
CCOC(=O)/C(=N/Nc1ccccc1)c1csc(Nc2ccccc2)n1 | -0.1 | 16.3* | 0.5 | -36.6 | 3.9
CCN(CC)c1ccc2cc(-c3nnc(-c4ccccc4)o3)c(=O)oc2c1 | 34.1 | 4.7 | 0.0 | -19.2 | /
CCCCC(=O)Nc1ccccc1C(=O)OCC(=O)c1ccc2c(c1)OCCO2 | 2.5 | 12.8* | 36.6 | -11.0 | 1.7
CN(/N=C/c1ccc2c(c1)OCO2)c1ccccc1 | 0.3 | 4.1 | 10.2 | 11.7 | /
O=C(O)CCCN1C(=O)c2ccc(Oc3cccc([N+](=O)[O-])c3)cc2C1=O | 0.0 | 2.2 | 1.3 | 5.2 | /
Cc1ccccc1NC(=O)CSc1nnc(-c2ccccc2)n1-c1ccccc1 | 1.1 | 2.3 | 1.0 | 0.7 | /
Cc1cc(C)nc(N2N=C(CSc3ccc(Cl)cc3)CC2=O)n1 | 2.4 | 13.1* | 4.1 | 0.0 | 1.1
Fc1ccc2nc(Nc3nc4c(F)cc(F)cc4s3)sc2c1 | -2.6 | 0.7 | 11.3 | 25.1 | /
CC(=O)Nc1ccnc(-c2cccnc2)n1 | 0.6 | -0.4 | 7.0 | 13.3 | /
CCOc1cc(/C=C2/SC(=S)N(CC3CCCO3)C2=O)ccc1O (stereo not drawn) | 0.2 | 3.9 | 10.7 | 2.8 | /
O=C(O)c1ccccc1SCC(=O)N1CCc2ccccc21 | 0.6 | 2.9 | -0.2 | 6.6 | /
COc1ccc(/C=C/C(=O)c2sc(-c3ccccc3)nc2C)cc1 | 0.2 | 13.3* | 2.1 | 5.4 | 1.4
CCOC(=O)c1sc(NC(=O)CSc2ncn[nH]2)c(C#N)c1C | -0.1 | 2.8 | -0.3 | 5.5 | /
CCOC(=O)c1ccc(NC(=S)NC(=O)COc2ccccc2)cc1 | -0.8 | 11.5* | -6.0 | -4.0 | 2.3
O=C(CSc1nc2ccccc2s1)CSc1nc2ccccc2s1 | 0.4 | 14.1* | 1.2 | 23.9 | 4.1
COCCNC(=O)c1c(N)n(-c2ccccc2)c2nc3ccccc3nc12 | 0.4 | 15.1* | 2.6 | 1.1 | 2.8
O=C1CC(c2cccs2)c2cc3c(cc2N1)OCO3 (stereo not drawn) | 0.1 | 1.4 | 0.2 | -0.7 | /
Cc1cccc(NC(=O)CN(c2ccc(F)cc2)S(C)(=O)=O)c1 | -0.1 | -0.5 | 0.8 | -4.5 | /
COc1ccc(C)cc1NC(=O)CSc1nnc(-c2ccccn2)n1Cc1ccco1 | 0.8 | 3.3 | 1.1 | 4.3 | /
CCOC(=O)c1c(C)[nH]c(C)c1C(=O)COC(=O)/C=C/c1cccc(C(F)(F)F)c1 | 0.1 | 22.7* | 0.8 | 17.3 | 2.7
SMILES | ABCB1 inh | RAM network inh | ABCG2 block | Arbovirus inh | RAM 5-FOA
CCc1cccc2c(C(=O)Cn3nnc(-c4ccc(OC)c(OC)c4)n3)c[nH]c12 | -0.4 | 1.3 | -1.9 | -2.6 | /
CCN(CC)S(=O)(=O)c1ccc(NC(=O)COC(=O)c2ccc(Br)o2)cc1 | 1.1 | 47.1* | 14.9 | 5.4 | 2.1
O=S(=O)(NC1CC1)c1ccc(S(=O)(=O)N2CCCC(c3nc(-c4cccnc4)no3)C2)cc1 (stereo not drawn) | 1.3 | -0.3 | 13.4 | 27.2 | /
CCOc1cccc(OCCCOc2ccccc2)c1 | 0.1 | 1.8 | 5.9 | -1.0 | /
Cc1nc(CN2CCC(c3ccccc3)CC2)cc(=O)[nH]1 | 1.8 | 0.8 | 6.5 | 7.3 | /
CCOc1cc(/C=N/Nc2nc(Nc3ccccc3)nc(N3CCCCC3)n2)ccc1OCC(=O)O | -1.1 | 18.5* | -3.0 | 15.7 | 7.5
CN1CCN(C(=O)c2cnn3c2NC(c2ccccc2)CC3C(F)(F)F)CC1 (stereo not drawn) | 0.3 | 0.1 | 1.1 | 2.6 | /
Cc1cc(NC(=O)CCCN2C(=O)c3cccc4cccc(c34)C2=O)no1 | 0.9 | 1.1 | 4.0 | -13.7 | /
c1coc(-c2nc(-c3ccncc3)no2)c1 | 0.2 | 0.9 | 1.8 | -2.6 | /
CSc1ccccc1-c1nnc(-c2ccc(C)cc2)o1 | 1.1 | 13.6* | 5.5 | 6.6 | 1.1
CCn1c(SCc2nc3ccccc3c(=O)[nH]2)nc2ccccc21 | 0.4 | 12.2* | 1.3 | -0.7 | 4.8
Cc1ccc2nc(-c3ccc(NC(=O)CCN4C(=O)c5ccccc5C4=O)cc3)sc2c1 | -0.3 | 3.2 | -1.3 | -14.7 | /
CCOC(=O)c1ccc(NC(=O)COC(=O)c2cccc(Oc3ccccc3)c2)cc1 | -0.4 | 12.0* | -2.0 | 2.0 | 2.9
COc1cc(OC)c(C2SCCN2S(=O)(=O)c2ccc(F)cc2)cc1OC (stereo not drawn) | 1.1 | 2.6 | 0.5 | 18.4 | /
Cc1ccc(C(=O)OCC(=O)Nc2cc(S(=O)(=O)N3CCOCC3)ccc2C)cc1 | 1.0 | 11.8* | 7.9 | 2.0 | 1.8
O/N=C/c1cc(Br)ccc1OCc1cccc(F)c1 | 0.9 | 12.2* | 26.1 | -4.8 | 1.9
CCOC(=O)c1cc(C)sc1NC(=O)C(c1ccccc1)c1ccccc1 | 0.8 | 16.1* | 21.7 | -5.2 | 5.2
Cc1ccc(O)c(C(=O)/C=C/c2ccc3c(c2)OCCCO3)c1 | 0.9 | 12.2* | 15.8 | -41.3 | 4.4
CC(C)OCCCNC(=O)c1c(N)n(/N=C/c2ccccn2)c2nc3ccccc3nc12 | 1.6 | 11.6* | 3.4 | -3.2 | 7.8
Cn1cnnc1SCC(=O)Nc1cccc(S(=O)(=O)N2CCCCCC2)c1 | -0.1 | -0.1 | 3.6 | -4.1 | /
Cc1ccc(C(=O)NC(NCc2ccccc2)C(Cl)(Cl)Cl)cc1 (stereo not drawn) | 2.4 | 3.4 | 11.2 | -0.5 | /
CCSc1nnc(NC(=O)COc2ccc(Cl)cc2)s1 | 0.7 | 1.5 | 10.7 | 3.1 | /
NC(=O)COC(=O)c1ccccc1Nc1ccc(SC(F)F)cc1 | 0.6 | -0.6 | 4.7 | 27.2 | /
Cc1cccc(NC(=O)CSc2nnc(-c3ccncc3)n2C)c1 | -2.2 | -0.5 | -3.4 | 5.7 | /
CCN=C1S/C(=C\c2cc(OCC)c(O)cc2Br)C(=O)N1CC | 0.5 | 11.9* | 2.8 | -2.5 | 2.9
Cc1cc(C)c(Nc2cc(S(=O)(=O)O)c(N)c3c2C(=O)c2ccccc2C3=O)c(C)c1 | -0.9 | 26.1* | -5.9 | -23.6 | 15.4
COc1ccc(CNC(=O)c2cccc(-c3ccc(C)c4ccccc34)n2)cc1 | 0.7 | 12.2* | 17.2 | -10.2 | 7.0
CCOc1ccc2nc(SCCNS(=O)(=O)c3ccccc3)sc2c1 | 0.0 | 11.6* | 1.5 | 8.3 | 1.6
Cc1snc(SCC(=O)c2ccc(Cl)cc2)c1C#N | -0.2 | 3.1 | 3.1 | 4.5 | /
CC(=O)CSc1nc2ccccc2s1 | 0.0 | 2.3 | -0.1 | -2.4 | /
